In ChEMBL document CHEMBL1156237, “Antiviral activity of benzimidazole derivatives. II. Antiviral activity of 2-phenylbenzimidazole derivatives” (Bioorg Med Chem, 2010):
The source made the active and inactive calls. How the calls were made is not given here.

test system: Bovine viral diarrhea virus 1; assay: Antiviral activity against Bovine viral diarrhea virus NADL infected in MDBK cells assessed as protection from virus-induced cytopathogenicity after 3 to 4 days by MTT method; format: functional, organism-based, Bovine viral diarrhea virus 1-NADL; conditions: Bovine viral diarrhea virus isolates and strains, MDBK
In short: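 Cytopathogenicity protection assay. MDBK cells at 3 × 10^4/well, grown overnight to confluence. Infected with BVDV NADL at m.o.i. 0.01 in MEM-E with 0.5% inactivated FBS, 1 mM Na pyruvate and 1% kanamycin. Serial compound dilutions added after 1 h. After 3–4 days at 37 °C, viability read by MTT; EC50 is the concentration giving 50% protection.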

Row | SMILES | EC50
1 | COc1ccc(-c2nc3cc(C(F)(F)F)ccc3[nH]2)c(OC)c1OC | > 100 µM
2 | Fc1cccc(F)c1-c1nc2cc(Cl)c(Cl)cc2[nH]1 | > 43 µM
3 | O=[N+]([O-])c1ccc(-c2nc3cc(C(F)(F)F)ccc3[nH]2)c([N+](=O)[O-])c1 | > 16 µM
4 | COc1ccc(-c2nc3cc(C(F)(F)F)ccc3[nH]2)c(OC)c1 | > 100 µM

test system: Yellow fever virus; assay: Antiviral activity against Yellow fever virus 17D infected in BHK cells assessed as protection from virus-induced cytopathogenicity after 3 to 4 days by MTT method; format: functional, organism-based; conditions: not given

Row | SMILES | EC50
5 | COc1ccc(-c2nc3cc(C(F)(F)F)ccc3[nH]2)c(OC)c1OC | > 32 µM
6 | Fc1cccc(F)c1-c1nc2cc(Cl)c(Cl)cc2[nH]1 | > 100 µM
7 | O=[N+]([O-])c1ccc(-c2nc3cc(C(F)(F)F)ccc3[nH]2)c([N+](=O)[O-])c1 | > 8 µM
8 | COc1ccc(-c2nc3cc(C(F)(F)F)ccc3[nH]2)c(OC)c1 | > 100 µM

test system: Human alphaherpesvirus 1; assay: Antiviral activity against HSV1 KOS infected in african green monkey Vero cells after 3 days by plaque reduction assay; format: functional, organism-based; conditions: Human alphaherpesvirus 1, KOS, 72 h
In short: (§1)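 Plaque reduction assay. Vero 76 cells at 2 × 10^5/well, grown overnight to confluence in D-MEM with 10% FBS. Infected 2 h with 50–100 PFU/well, unadsorbed virus removed. Overlay of D-MEM with 1% inactivated FBS and 0.75% methylcellulose, with or without serial compound dilutions. Incubated at 37 °C for 3 days (HSV-1 KOS, CVB-2 Ohio-1) or 5 days (RSV A2). Fixed and stained with crystal violet in 50% ethanol; plaques counted; EC50 by linear regression.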

Row | SMILES | EC50
9 | COc1ccc(-c2nc3cc(C(F)(F)F)ccc3[nH]2)c(OC)c1OC | > 70 µM
10 | Fc1cccc(F)c1-c1nc2cc(Cl)c(Cl)cc2[nH]1 | > 100 µM
11 | O=[N+]([O-])c1ccc(-c2nc3cc(C(F)(F)F)ccc3[nH]2)c([N+](=O)[O-])c1 | > 25 µM
12 | COc1ccc(-c2nc3cc(C(F)(F)F)ccc3[nH]2)c(OC)c1 | > 100 µM

test system: Respiratory syncytial virus; assay: Antiviral activity against RSV A2 infected in african green monkey Vero cells after 5 days by plaque reduction assay; format: functional, organism-based; conditions: human respiratory syncytial virus, A2, Vero, 120 h; in short: as §1

Row | SMILES | EC50
13 | COc1ccc(-c2nc3cc(C(F)(F)F)ccc3[nH]2)c(OC)c1OC | > 70 µM
14 | Fc1cccc(F)c1-c1nc2cc(Cl)c(Cl)cc2[nH]1 | > 100 µM
15 | O=[N+]([O-])c1ccc(-c2nc3cc(C(F)(F)F)ccc3[nH]2)c([N+](=O)[O-])c1 | > 25 µM
16 | COc1ccc(-c2nc3cc(C(F)(F)F)ccc3[nH]2)c(OC)c1 | > 100 µM

test system: Vaccinia virus; assay: Antiviral activity against Vaccinia virus Elstree-Lister infected in african green monkey Vero cells after 3 days by plaque reduction assay; format: functional, organism-based; conditions: Orthopoxvirus vaccinia, 72 h

Row | SMILES | EC50
17 | COc1ccc(-c2nc3cc(C(F)(F)F)ccc3[nH]2)c(OC)c1OC | > 70 µM
18 | Fc1cccc(F)c1-c1nc2cc(Cl)c(Cl)cc2[nH]1 | > 100 µM
19 | O=[N+]([O-])c1ccc(-c2nc3cc(C(F)(F)F)ccc3[nH]2)c([N+](=O)[O-])c1 | > 25 µM
20 | COc1ccc(-c2nc3cc(C(F)(F)F)ccc3[nH]2)c(OC)c1 | > 100 µM

test system: Human immunodeficiency virus 1; assay: Antiviral activity against HIV1 3B infected in human MT4 cells assessed as protection from virus-induced cytopathogenicity after 4 days by MTT method; format: functional, organism-based; conditions: not given
In short: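 MT-4 cells, 1 × 10^4/well in RPMI with or without serial compound dilutions, infected with HIV-1 IIIB, 100 CCID50 (m.o.i. 0.01). Protection from virus-induced cytopathogenicity read by MTT.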

Row | SMILES | Activity
21 | COc1ccc(-c2nc3cc(C(F)(F)F)ccc3[nH]2)c(OC)c1OC | inactive
22 | Fc1cccc(F)c1-c1nc2cc(Cl)c(Cl)cc2[nH]1 | inactive
23 | O=[N+]([O-])c1ccc(-c2nc3cc(C(F)(F)F)ccc3[nH]2)c([N+](=O)[O-])c1 | inactive
24 | COc1ccc(-c2nc3cc(C(F)(F)F)ccc3[nH]2)c(OC)c1 | inactive

test system: Poliovirus 1; assay: Antiviral activity against Polio virus type1 Sabin strain Chat infected in african green monkey Vero cells after 2 days by plaque reduction assay; format: functional, organism-based, Human poliovirus 1 strain Sabin; conditions: Enterovirus C, 48 h

Row | SMILES | EC50
25 | COc1ccc(-c2nc3cc(C(F)(F)F)ccc3[nH]2)c(OC)c1OC | 42 µM
26 | Fc1cccc(F)c1-c1nc2cc(Cl)c(Cl)cc2[nH]1 | > 100 µM
27 | O=[N+]([O-])c1ccc(-c2nc3cc(C(F)(F)F)ccc3[nH]2)c([N+](=O)[O-])c1 | > 25 µM
28 | COc1ccc(-c2nc3cc(C(F)(F)F)ccc3[nH]2)c(OC)c1 | > 100 µM

test system: not listed separately; assay: Cytotoxicity against BHK cells after 48 to 96 hrs by MTT assay; format: cell-based, Mesocricetus auratus; conditions: hamster
In short: (§2)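 Cell seeding: MDBK at 6 × 10^5 cells/mL in MEM-E with 10% horse serum and 1 mM Na pyruvate; BHK at 1 × 10^6 cells/mL in MEM-E with 10% FBS. Serial compound dilutions, 37 °C, 5% CO2. Viability of mock-infected cells by MTT after 48–96 h; CC50 is the concentration reducing viability by 50%.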

Row | SMILES | CC50
29 | COc1ccc(-c2nc3cc(C(F)(F)F)ccc3[nH]2)c(OC)c1OC | 32 µM
30 | Fc1cccc(F)c1-c1nc2cc(Cl)c(Cl)cc2[nH]1 | > 100 µM
31 | O=[N+]([O-])c1ccc(-c2nc3cc(C(F)(F)F)ccc3[nH]2)c([N+](=O)[O-])c1 | 8 µM
32 | COc1ccc(-c2nc3cc(C(F)(F)F)ccc3[nH]2)c(OC)c1 | > 100 µM

test system: not listed separately; assay: Cytotoxicity against african green monkey Vero cells; format: cell-based; conditions: chlorocebus sabaeus
In short: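 Vero 76 monolayers exposed to serial compound dilutions, run in parallel on the same 24-well plates as the plaque-reduction assays. CC50 is the concentration reducing viability of mock-infected cells by 50%.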

Row | SMILES | CC50
33 | COc1ccc(-c2nc3cc(C(F)(F)F)ccc3[nH]2)c(OC)c1OC | 70 µM
34 | Fc1cccc(F)c1-c1nc2cc(Cl)c(Cl)cc2[nH]1 | > 100 µM
35 | O=[N+]([O-])c1ccc(-c2nc3cc(C(F)(F)F)ccc3[nH]2)c([N+](=O)[O-])c1 | 25 µM
36 | COc1ccc(-c2nc3cc(C(F)(F)F)ccc3[nH]2)c(OC)c1 | > 100 µM

test system: not listed separately; assay: Cytotoxicity against human MT4 cells after 96 hrs by MTT assay; format: cell-based; conditions: MT4 cells
In short: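 Exponentially growing MT-4 cells at 1 × 10^5 cells/mL in RPMI-1640 with 10% FCS, exposed to serial compound dilutions at 37 °C, 5% CO2. Viability by MTT after 96 h; CC50 is the concentration reducing viability of mock-infected cells by 50%.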

Row | SMILES | CC50 at 96 h
37 | COc1ccc(-c2nc3cc(C(F)(F)F)ccc3[nH]2)c(OC)c1OC | 93 µM
38 | Fc1cccc(F)c1-c1nc2cc(Cl)c(Cl)cc2[nH]1 | 17 µM
39 | O=[N+]([O-])c1ccc(-c2nc3cc(C(F)(F)F)ccc3[nH]2)c([N+](=O)[O-])c1 | 9 µM
40 | COc1ccc(-c2nc3cc(C(F)(F)F)ccc3[nH]2)c(OC)c1 | > 100 µM

test system: Coxsackievirus B2; assay: Antiviral activity against Human coxsackievirus B2 Ohio-1 infected in african green monkey Vero cells after 3 days by plaque reduction assay; format: functional, organism-based, Coxsackievirus B2 (strain Ohio-1); conditions: Enterovirus B, Vero, 72 h; in short: as §1

Row | SMILES | EC50
41 | COc1ccc(-c2nc3cc(C(F)(F)F)ccc3[nH]2)c(OC)c1OC | 16 µM
42 | Fc1cccc(F)c1-c1nc2cc(Cl)c(Cl)cc2[nH]1 | 30 µM
43 | O=[N+]([O-])c1ccc(-c2nc3cc(C(F)(F)F)ccc3[nH]2)c([N+](=O)[O-])c1 | 9 µM
44 | COc1ccc(-c2nc3cc(C(F)(F)F)ccc3[nH]2)c(OC)c1 | 32 µM

test system: not listed separately; assay: Cytotoxicity against MDBK cells after 48 to 96 hrs by MTT assay; format: cell-based, Bos taurus; conditions: cattle, MDBK cells; in short: as §2

Row | SMILES | CC50
45 | COc1ccc(-c2nc3cc(C(F)(F)F)ccc3[nH]2)c(OC)c1OC | > 100 µM
46 | Fc1cccc(F)c1-c1nc2cc(Cl)c(Cl)cc2[nH]1 | 43 µM
47 | O=[N+]([O-])c1ccc(-c2nc3cc(C(F)(F)F)ccc3[nH]2)c([N+](=O)[O-])c1 | 16 µM
48 | COc1ccc(-c2nc3cc(C(F)(F)F)ccc3[nH]2)c(OC)c1 | > 100 µM

test system: Vesicular stomatitis virus; assay: Antiviral activity against VSV Indiana lab infected in african green monkey Vero cells after 2 days by plaque reduction assay; format: functional, organism-based; conditions: not given

Row | SMILES | Activity
49 | COc1ccc(-c2nc3cc(C(F)(F)F)ccc3[nH]2)c(OC)c1OC | inactive
50 | Fc1cccc(F)c1-c1nc2cc(Cl)c(Cl)cc2[nH]1 | inactive
51 | O=[N+]([O-])c1ccc(-c2nc3cc(C(F)(F)F)ccc3[nH]2)c([N+](=O)[O-])c1 | inactive
52 | COc1ccc(-c2nc3cc(C(F)(F)F)ccc3[nH]2)c(OC)c1 | inactive
